ChEMBL document CHEMBL3045343, “Nematicidal activity of 2-thiophenecarboxaldehyde and methylisothiocyanate from caper (Capparis spinosa) against Meloidogyne incognita” (J Agric Food Chem, 2012)
Converted amounts (≈) assume the structure as drawn.

Legend:
Meloidogyne incognita [1] = test: Nematicidal activity against Meloidogyne incognita (root-knot nematode) juveniles J2 assessed as paralysis after 1 hr; type: functional, organism-based
How it was run: (§1)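 M. incognita (Italian population reared on tomato cv. Roma VF) J2 hatched from egg masses in distilled water at 25 ± 2 °C. Methanol stocks diluted with Tween 20 in water (final methanol ≤1% v/v). Working solution at double strength mixed 1:1 with a suspension of 25 J2 per well. Held covered, dark, 20 °C. Paralysis scored by inverted microscope. Corrected by Schneider-Orelli against water control. EC50 from log-logistic regression. Six replicates; four experiments.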

Meloidogyne incognita [2] = test: Nematicidal activity against Meloidogyne incognita (root-knot nematode) juveniles J2 assessed as paralysis after 1 day; type: functional, organism-based; settings: 24 h; how it was run: as §1
Meloidogyne incognita [3] = test: Toxicity against Meloidogyne incognita (root-knot nematode) juveniles J2 at 100 mg/L after 24 hr; type: functional
How it was run: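 J2 were immersed in 100 mg/L test solution in multiwell plates containing 25 J2 per well. Plates were held in the dark at 20 °C. Paralysis or death was scored by microscope after 24 h and corrected against the water control.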

| SMILES | EC50 (Meloidogyne incognita [1]) | EC50 (Meloidogyne incognita [2]) | mortality at 100 µg/mL (Meloidogyne incognita [3]) |
| --- | --- | --- | --- |
| N#Cc1ccc(C=O)s1 | > 250 µg/mL | > 250 µg/mL |  |
| O=Cc1ccc[nH]1 | > 1000 µg/mL | 392 µg/mL (≈ 4120 µM) |  |
| Cn1cccc1C=O | > 1000 µg/mL | > 1000 µg/mL |  |
| N#Cc1c[nH]c2ccccc12 | > 250 µg/mL | 68.9 µg/mL (≈ 485 µM) |  |
| N#Cc1ccc(C#N)s1 [2,5-THIOPHENEDINITRILE] | > 250 µg/mL | > 250 µg/mL |  |
| O=Cc1ccc(C=O)s1 [2,5-THIOPHENENEDICARBOXALDEHYDE] | 1.2 µg/mL (≈ 8.56 µM) | 1.13 µg/mL (≈ 8.06 µM) |  |
| O=Cc1ccccn1 [2-PYRIDINECARBOXALDEHYDE] | 25 µg/mL (≈ 233 µM) | 3.6 µg/mL (≈ 33.6 µM) | 100% |
| O=C1CCCN1 [2-PYRROLIDONE] | > 250 µg/mL | > 250 µg/mL |  |
| N#Cc1cccs1 [2-THIOPHENECARBONITRILE] | > 100 µg/mL | > 100 µg/mL |  |
| O/N=C/c1cccs1 [2-THIOPHENECARBOXALDEHYDE OXIME] | > 250 µg/mL | > 250 µg/mL |  |
| O=Cc1cccs1 [2-THIOPHENENECARBOXALDEHYDE] | 105 µg/mL (≈ 936 µM) | 14.1 µg/mL (≈ 126 µM) | 100% |
| O=Cc1c[nH]c2ccccc12 [3-FORMYLINDOLE] | > 250 µg/mL | 301 µg/mL (≈ 2070 µM) |  |
| O=C1Nc2ccccc2C1=O [ISATIN] | > 250 µg/mL | > 250 µg/mL |  |
| CN=C=S [METHYLISOTHIOCYANATE] | > 10 µg/mL | 7.86 µg/mL (≈ 107 µM) |  |
| O=Cc1cccnc1 [NICOTINALDEHYDE] | > 250 µg/mL | > 10 µg/mL |  |
